# An excerpt weighted towards active compounds, which were near 1.3% of everything screened.
# aDG glyco act: alpha-DG glycosylation activation; Pro5-aDG cells, alpha-DG glycosylation AlphaScreen (IIH6); 0% Pro5, 100% B10-LARGE cell signal; activation, % at 10 µM; hit rate 0.22% among 360,000;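 active means activation of at least 8% versus controls, or a plate z-score of at least 8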;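 further: Pro5 are CHO cells carrying HIG-tagged alpha-DG that lacks glycosylation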
# NRP1-CendR mod: modulators of CendR peptide binding to human neuropilin-1; inhibition, % at 25 µM; FAM-RPARPAR peptide binding to NRP-1, fluorescence polarization; hit rate 0.85% among 360,000; AID 602438;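 active means inhibition or corrected inhibition above about 18%, plus a signal ratio from 0.5 to 1.5, limit read from the data, passing the limit was not always enough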
# Tn6 DDE FP: disrupts Tn6 cyclic peptide binding to fibrin D-Dimer-E complex. P02675. Fibrin DD(E) TRITC-Tn6 fluorescence polarization displacement. inhibition, % at 8.3 µM. hit rate 0.21% among 370,000. AID 720509;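 active means inhibition above a per-campaign cutoff: mean of compounds within control limits plus 3 SD, cut at about 15% in these data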;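 further: 0% = median of all compound wells on the plate and 100% = blocking peptide control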
# Target sequence (P02675 whole entry, looked up): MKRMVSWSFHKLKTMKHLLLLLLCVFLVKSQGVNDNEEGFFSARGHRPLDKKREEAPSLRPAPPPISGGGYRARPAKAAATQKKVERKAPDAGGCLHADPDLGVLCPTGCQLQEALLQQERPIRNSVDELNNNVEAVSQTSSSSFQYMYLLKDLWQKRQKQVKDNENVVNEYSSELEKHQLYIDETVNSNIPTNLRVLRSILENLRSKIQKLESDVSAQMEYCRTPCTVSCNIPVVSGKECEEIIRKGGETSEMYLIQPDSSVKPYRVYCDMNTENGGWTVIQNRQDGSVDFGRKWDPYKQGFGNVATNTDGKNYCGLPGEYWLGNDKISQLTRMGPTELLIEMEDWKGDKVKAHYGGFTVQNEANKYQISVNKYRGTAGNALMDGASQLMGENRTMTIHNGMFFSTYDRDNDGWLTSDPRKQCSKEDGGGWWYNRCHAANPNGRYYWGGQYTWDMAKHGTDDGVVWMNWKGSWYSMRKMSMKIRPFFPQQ
# Tn7 DDE FP: DD(E)-Tn7 binding inhibition, primary FP screen. FP displacement of FITC-Tn7 peptide from fibrin DD(E); 0% = median of compound wells per plate. hit rate 0.13% among 370,000. inhibition, % at 8.3 µM. P02675;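 active means inhibition above the mean of compounds falling within the control limits plus 3 SD of them, cut at about 14% in these data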;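 further: 0% = plate median of compound wells and 100% = 10 µM Aha-Tn7 peptide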
#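 Assay system: Human clot-derived fibrin DD(E) complex | Buffer or medium: Tris/NaCl/CaCl2 buffer, pH 7.8 | Repeats: One replicate per compound | Benchmarks: Aha-Tn7 high control | Measure: % inhibition scaled between sample-field median and high-control FP | Schedule: 10 min plus 3 h, room temperature | Signal: Fluorescence polarization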
# Starred values were filed as active, the others as inactive; x = not tested or not shown.
SMILES,aDG glyco act,NRP1-CendR mod,Tn6 DDE FP,Tn7 DDE FP
O=C(CC1C(=O)NCCN1Cc1ccc(F)c(F)c1)NCCn1cccn1 (configuration not stated),0,28*,-4,-2
O=C(NCc1cccc(F)c1)c1cccc(OC2CCN(C(=O)C3CC3)CC2)c1,1,24*,4,5
Oc1ccccc1C=NCCN1CCN(CCN=Cc2ccccc2O)C1c1ccccc1O (configuration not stated),0,22*,2,-1
Cc1cc2cc(CNC(=O)c3ccc4c(c3)OCO4)ccc2n1C,0,20*,13,-1
Cc1cc(C(=O)N[C@@H](c2ccccc2)[C@]2(C)C[C@H]2[C@@H](C)C(=O)Nc2ccc3ccccc3c2)no1,0,22*,1,4
O=C(OCc1nnc(-c2ccc(Cl)cc2)o1)c1ccc(O)cc1,0,29*,4,2
COc1ccc(OC)c(/C=C/C(=O)OCC(=O)NCc2ccccc2)c1,0,32*,-2,-6
COc1ccc(S(=O)(=O)Nc2ccc3c(c2)C(=O)N([C@H](C)CO)C[C@H](C)[C@@H](CN(C)S(=O)(=O)c2cn(C)cn2)OCCCC[C@H](C)O3)cc1,0,-7,2,0
COCCNC(=O)C1(C)C=CC2(CCCCC2)N1C(=O)c1ccccc1 (configuration not stated),0,4,11,3
C[C@@H]1COc2cc(NCCO)ccc2S(=O)(=O)N1,x,x,1,8
CCCCCCCCN1C(=O)N(Cc2ccc(OC)cc2)S(=O)(=O)c2ccc(F)cc21,x,x,-4,4
COc1ccc(NC(=O)C2CCN(C(=O)Nc3ccccc3)CC2)cc1S(=O)(=O)N(C)C,0,23*,0,-4
Cn1c(SCc2ccccn2)nnc1-c1cnccn1,0,17,4,-8
Cc1c(C(=O)Nc2ccc(OC(F)(F)F)cc2)sc2nc3n(c(=O)c12)CCC3,3,44*,5,4
CN(C(=O)COc1ccccc1)c1nnc(C23CC4CC(CC(C4)C2)C3)s1,0,19*,4,-1
CCN1CCN(c2nc3c(c(=O)[nH]c(=O)n3C)n2Cc2ccccc2F)CC1,0,30*,-5,-1
CN1CCC(N(C)C(=O)c2cc(S(=O)(=O)N(C)c3ccccc3)ccc2Cl)CC1,0,-6,-1,4
COc1ccc(OC)c(CN2CCN(C(=O)c3cc(S(=O)(=O)N4CCOCC4)ccc3C)CC2)c1,x,x,1,-1
CC1(C(=O)NCc2ccccc2)CN(S(C)(=O)=O)CC(=O)N1Cc1ccco1 (configuration not stated),x,x,-2,4
CN(CCOC(=O)CCCc1ccccc1)C1CN(Cc2cn(Cc3ccccc3F)nn2)S(=O)(=O)C1 (configuration not stated),x,x,-3,-4
COc1ccc(/C=C(\C#N)C(=O)NCC2CCCO2)cc1OC (configuration not stated),0,14,1,3
COC(=O)C1=C(C)N(C)C(=NCc2cccc(C(F)(F)F)c2)NC1c1ccc(C(F)(F)F)cc1 (configuration not stated),x,x,-9,-1
NCc1cc2c3c(c1)CCCN3CCC2,0,40*,-3,0
O=C(N/N=C/C1C(c2ccccc2)C1(Cl)Cl)c1cccc(Cl)c1 (configuration not stated),0,25*,0,-5
CC(=O)O[C@H]1C[C@@H](n2cnc3c(Cl)ncnc32)[C@@H]2OC(C)(C)O[C@@H]21,x,x,-2,-2
SMILES,aDG glyco act,NRP1-CendR mod,Tn6 DDE FP,Tn7 DDE FP
CC(C)(C)NC(=O)NC12CC3CC(CC(C3)C1)C2,0,22*,1,-1
O=C1CCC/C=C\C[C@@H](CC(=O)N(CCO)Cc2ccccc2)C(=O)N2CCC[C@H]2CO1,0,28*,-7,2
CCOc1ccc(-c2cc(C(=O)Nc3cc(OC)c(OC)c(OC)c3)[nH]n2)c(C)c1,0,14,2,-13
CC(=O)C(C(c1ccccc1)N1CCCc2ccccc21)N1CCOCC1 (configuration not stated),0,24*,7,4
O=C(CSc1nc2ccccc2o1)NN=C/C=C/c1ccccc1,x,x,-12,6
Cc1cc(C(=O)N[C@H](c2ccccc2)[C@@]2(C)C[C@@H]2[C@@H](C)C(=O)Nc2ccc3ccccc3c2)no1,0,16,0,-2
Cc1nn(Cc2ccccc2)c(Cl)c1C(=O)OCc1nnc(-c2ccc(Cl)cc2)o1,1,38*,-1,0
COc1cccc(NC(=O)CSc2nc(O)c(C)c(=O)n2-c2ccc(C)cc2)c1,0,24*,-5,3
COCCNC(=O)c1onc(CSc2ccccc2C)c1C(=O)O,0,5,22*,5
O=C(C1CC1)N1N=C(c2ccc(F)cc2)CC1(O)C(F)(F)F (configuration not stated),0,8,-9,-2
NC1=CC(=O)C(=O)c2ccccc21,0,29*,14,-5
COC(=O)C1=C(C(=O)OC)[C@@H]2N(C)c3ccccc3[C@@]23C[C@@H](CO)N(C(=O)c2cccs2)C3=N1,0,18,9,3
CC(C)(C)OC(=O)C[C@H]1C/C=C\C[C@H](CC(=O)N(CCO)Cc2ccccc2)C(=O)NCCOC1=O,0,29*,6,-4
C[C@H](NC(=O)c1nc[nH]c1C(=O)NCCCCCNC(=O)OC(C)(C)C)c1ccccc1,1,28*,-1,-2
COc1ccc(CCNC(=O)CCS(=O)(=O)c2ccc3c(c2)CCN3C(C)=O)cc1OC,0,-2,-4,0
Cc1ccc(S(=O)(=O)N(C)C)cc1NC(=O)COC(=O)c1ccc2c(c1)OCO2,0,37*,-2,-10
COc1ccc(C2CC(=O)C=C(NC3CCCC3)C2)cc1 (configuration not stated),0,29*,-8,-1
C=C1CCN([C@@H](CC(C)C)C(=O)NCc2ccco2)S(=O)(=O)c2ccccc21,0,11,0,-4
O=C(NCc1ccccc1)c1cc(C2CCCCN2S(=O)(=O)c2cccs2)on1 (configuration not stated),0,6,-6,6
CC(=O)N1CC(C)Sc2ccc(S(=O)(=O)NC3CCCCC3C)cc21 (configuration not stated),1,21*,-2,6
COc1ccc(C2CC(c3cccs3)=NN2C(=O)CCCC(=O)O)cc1OC (configuration not stated),0,11,3,0
CCN(CC)C(=O)CSc1nnc(-c2ccc(C(C)(C)C)cc2)n1Cc1ccco1,x,x,4,2
O=C(Cc1ccccc1)N/N=C/c1ccc([N+](=O)[O-])s1,3,-11,8,3
C[C@@H](NC(=O)c1nc[nH]c1C(=O)N1CCN(c2ccccc2)CC1)c1ccccc1,0,22*,2,-8
O=C1CCC[C@@H]2Cc3nc4cc5c(cc4cc3[C@@H]3CCN1[C@H]23)OCO5,0,24*,1,-1
SMILES,aDG glyco act,NRP1-CendR mod,Tn6 DDE FP,Tn7 DDE FP
O=C(c1ccccn1)N1CCN(S(=O)(=O)c2ccccc2)CC1,0,24*,7,1
O=C1C=C(O)c2[nH]c(=O)ccc2C1=O,0,10,8,5
C[C@H]1CN(S(=O)(=O)C(C)(C)C)[C@H](CCO)/C1=C\CCO,x,x,4,0
CC(C)(C)OC(=O)NCc1ccc(CNC(=O)c2nc[nH]c2C(=O)N2CCN(C(=O)OC(C)(C)C)CC2)cc1,0,27*,3,-5
O=C(NCCNC(=O)Oc1cccc2ccccc12)Oc1cccc2ccccc12,0,5,-4,0
COc1cc2c(-c3ccccc3O)nc3c(c(C)nn3-c3ccccc3)c2cc1OC,0,33*,-1,0
COc1cc2c(c(OC3OC(CO)C(O)C(O)C3O)c1)C(=O)CC(c1ccc(O)cc1)O2 (configuration not stated),x,x,3,-3

# From PubChem BioAssay
